Values after ≈ are worked out from the molar mass of the structure shown.
Experiments:
[1] = Maximum plasma level was measured in mice.; format: ADME, organism-based; conditions: mouse, read-out: Max plasma level
[2] = Half life was measured in mice.; format: ADME, organism-based; conditions: mouse, in vivo
Mus musculus = assay: Toxicity of compound was measured after ip administration to mice.; format: organism-based; conditions: in vivo
MT4 [3] = assay: Minimum inhibitory concentration required to reduce cytopathogenicity of human immunodeficiency virus-1 (HIV-1) in MT-4 cells by 50%; No activity below ID50 observed; format: functional, cell-based
MT4 [4] = assay: Inhibitory dose required to reduce the viability of MT-4 cells by 50%; format: functional, Homo sapiens
How it was run: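 Mock-infected MT-4 cells on the same plate as the HIV test, drug at 100, 10, 1 and 0.1 µM, triplicate wells. Growth inhibition assessed after 5 days by MTT uptake into viable cells, acidified propan-2-ol extraction and spectrophotometric reading.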

MRC5 [5] = assay: Minimum inhibitory concentration required to reduce cytopathogenicity of Herpes Virus-1 (HSV-1) in MRC -5 cells by 50%.; format: functional; conditions: Homo sapiens
How it was run: (§1)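 Plaque reduction: confluent monolayers (HSV-2 in Vero, HSV-1 in MRC-5) infected and overlaid with nutrient agarose holding doubling drug dilutions. Plaques counted after 5 days as % of control, plotted against log concentration, and IC50 read from the plot.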

MRC5 [6] = assay: Minimum inhibitory concentration required to reduce cytopathogenicity of Varicella Zoster Virus (VZV) in MRC-5 cells by 50%.; format: functional; conditions: Homo sapiens
MRC5 [7] = assay: Minimum inhibitory concentration required to reduce cytopathogenicity of cytomegalovirus (CMV) in MRC-5 cells by 50%.; format: functional; conditions: Homo sapiens
How it was run: (§2)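 MRC-5 monolayers in 24-well panels, infected after 24 h and overlaid with 0.5% indubiose A37 medium containing drug at 10 and 100 µM. After 5 days, giant cells (plaques) stained with methylene blue and examined microscopically.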

Vero [8] = assay: Minimum inhibitory concentration required to reduce cytopathogenicity of Herpes Virus-2 (HSV-2) in vero cells by 50%.; format: functional; conditions: Chlorocebus sabaeus; how it was run: as §1
Vero [9] = assay: Inhibitory dose required to reduce the viability of vero cells by 50%; format: functional, Chlorocebus sabaeus
MRC5 [10] = assay: Minimum inhibitory concentration required to reduce cytopathogenicity of Cytomegalovirus Virus (CMV) in MRC-5 cells by 50%.; format: functional; conditions: Homo sapiens; how it was run: as §2

| SMILES | Cmax [1] [µM] | half-life [2] [h] | Toxicity (Mus musculus) [mg/kg] | MIC50 (MT4 [3]) | ID50 (MT4 [4]) [µM] | MIC50 (MRC5 [5]) [µM] | MIC50 (MRC5 [6]) [µM] | MIC50 (MRC5 [7]) [µM] | MIC50 (Vero [8]) [µM] | ID50 (Vero [9]) [µM] | MIC50 (MRC5 [10]) [µM] |
| --- | --- | --- | --- | --- | --- | --- | --- | --- | --- | --- | --- |
| Cc1cn([C@H]2C[C@H](O)[C@@H](CO)S2)c(=O)[nH]c1=O [4'-THIOTHYMIDINE] | > 35 | 1 | > 40 | No activity | 1 | 0.37 (≈ 0.0956 µg/mL) | 10 (≈ 2.58 µg/mL) | 0.98 (≈ 0.253 µg/mL) | 2.3 (≈ 0.594 µg/mL) | 7.1 |  |
| O=c1[nH]c(=O)n([C@H]2C[C@H](O)[C@@H](CO)O2)cc1/C=C/Br [BRIVUDINE] |  |  |  |  |  | 0.03 (≈ 0.00999 µg/mL) | 0.02 (≈ 0.00666 µg/mL) |  | 12 (≈ 4 µg/mL) | > 500 | > 100 |
| Nc1nc2c(ncn2COCCO)c(=O)[nH]1 [ACYCLOVIR] |  |  |  |  |  | 1.3 (≈ 0.293 µg/mL) |  |  | 1.8 (≈ 0.405 µg/mL) | > 500 | 100 (≈ 22.5 µg/mL) |
| O=c1[nH]c(=O)n([C@@H]2C[C@H](O)[C@@H](CO)S2)cc1/C=C/Br |  |  |  |  | > 500 | > 500 |  |  | > 500 |  |  |
| O=c1[nH]c(=O)n([C@H]2C[C@H](O)[C@@H](CO)S2)cc1/C=C/Br | > 50 | 2 | > 40 | No activity | > 500 | 0.6 (≈ 0.21 µg/mL) | 0.08 (≈ 0.0279 µg/mL) |  | 10 (≈ 3.49 µg/mL) | > 500 |  |
| Cc1cn([C@@H]2C[C@H](O)[C@@H](CO)S2)c(=O)[nH]c1=O |  |  |  |  | > 100 | > 100 |  |  | > 100 | > 100 |  |
| Cc1cn(C2CC(N=[N+]=[N-])C(CO)S2)c(=O)[nH]c1=O (stereo not given) |  |  |  | No activity | > 100 | > 100 |  |  | > 100 | > 100 |  |

From ChEMBL document CHEMBL1125203, “The synthesis and antiviral activity of some 4'-thio-2'-deoxy nucleoside analogues” (J Med Chem, 1991)
